GalR3 antag = human GalR3 antagonism | hit rate 0.44% among 360,000 | O60755 | inhibition, % at 3 µM | HEK293 GalR3-CNG cAMP membrane potential fluorescence; galR3 body fused to GalR1 C-terminus;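 active = inhibition above the screen-wide average plus 3 SD, cut at about 13% in these data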;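 also: forskolin and galanin both at EC90 stimulate the cells; cAMP rise reported by CNG channel membrane potential dye signal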
OX1R antag-1 = blocks the human orexin 1 receptor. inhibition, % at 6.6 µM. hit rate 1.8% among 330,000. O43613. OX1R-expressing cells, FRET antagonist read-out. AID 485270; in the data active = inhibition mostly above about 38%, no sharp cut-off; inactive = mostly below about 40%
Target sequence (O43613 whole entry, looked up): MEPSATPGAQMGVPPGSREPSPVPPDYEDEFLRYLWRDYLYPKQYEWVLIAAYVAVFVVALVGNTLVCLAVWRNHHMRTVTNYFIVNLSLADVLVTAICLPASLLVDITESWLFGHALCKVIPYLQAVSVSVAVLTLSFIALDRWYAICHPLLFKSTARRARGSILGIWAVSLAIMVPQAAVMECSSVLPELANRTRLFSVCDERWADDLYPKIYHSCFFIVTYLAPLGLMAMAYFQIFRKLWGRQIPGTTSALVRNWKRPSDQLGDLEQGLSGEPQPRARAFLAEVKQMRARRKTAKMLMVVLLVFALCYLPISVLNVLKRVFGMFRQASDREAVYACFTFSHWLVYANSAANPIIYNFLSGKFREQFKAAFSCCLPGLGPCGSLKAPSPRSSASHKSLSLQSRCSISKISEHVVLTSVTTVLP
OX1R antag-2 = human HCRTR1 antagonism; O43613; CHO/OX1R cells, Fluo-8 calcium fluorescence, orexin A; inhibition, % at 5 µM; hit rate 0.43% among 330,000; AID 434989;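 active = inhibition above its plate's threshold, mean inhibition of all tested compounds on the plate plus 3 SD, cut at about 37% in these data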
CHO parental Ca = signal in parental CHO cells, OX1R antagonist counter-screen; parental CHO-K1, ATP-induced calcium, Fluo-8 fluorescence; hit rate 0.63% among 330,000; inhibition, % at 5.6 µM;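 active = inhibition above that plate's mean sample inhibition plus 3 SD, cut at about 26% in these data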
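Measured by: calcium-sensitive Fluo-8 fluorescence / Test system: CHO parental line / Controls: ATP-challenged DMSO wells low, unchallenged DMSO wells high / Measure: % inhibition / Compound: single nominal dose of 5.6 µM per compound / Replicates: single well per compound, no replicates / Reagent: ATP as calcium-mobilizing challenge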
GPR7 antagonist = human neuropeptides B/W receptor 1 antagonism; P48145; GPR7-expressing cells, fluorescence antagonist assay; inhibition, % at 4.4 µM; hit rate 1.1% among 290,000; AID 1861; in the data active = inhibition above about 16%, passing the limit was not always enough;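 also: cells stimulated with the agonist NPW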
GPR7 antag cf = confirmation of human GPR7 antagonists; shares compounds with GPR7 antagonist; AID 1952; inhibition, % at 4.4 µM; hit rate 52% among 2,400; GPR7-expressing cells, calcium fluorescence antagonist mode; in the data active = inhibition above about 24%;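 also: stimulated with the GPR7 agonist NPW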
MCHR1 antag = antagonizes human MCHR1, a GPR7 antagonist counter-screen | shares compounds with GPR7 antagonist | MCHR1-expressing cells, fluorescence antagonist assay | inhibition, % at 4.4 µM | hit rate 62% among 2,400; in the data active = inhibition above about 22%
Hits are given with their value. In the library only some 3.1% were active in any assay of this set; here they are far more common.

Screening CC(C)CCNC(=O)NC(=O)CN1C(=O)NC2(CCCCC2)C1=O returned GalR3 antag inactive, OX1R antag-1 inactive, OX1R antag-2 inactive, CHO parental Ca inactive, GPR7 antagonist 24, GPR7 antag cf inactive and MCHR1 antag inactive.
For O=C(O)CCn1c2ccccc2c2nc3ccccc3nc21 the results were GalR3 antag inactive, OX1R antag-1 49, OX1R antag-2 inactive, CHO parental Ca inactive, GPR7 antagonist 28, GPR7 antag cf inactive and MCHR1 antag inactive.
For O=S(=O)(NCC[C@@H]1CC[C@H](NS(=O)(=O)c2cccc(F)c2)[C@@H](CO)O1)c1cccc(F)c1 the results were GalR3 antag inactive.
CCc1nc2c(OCc3cc(Cl)cc(Cl)c3)cccn2c1N(C)C(=O)CC(C)C was read as GalR3 antag inactive.
For COc1ccc(CNC(=O)C2CCCN(S(=O)(=O)c3cnc[nH]3)C2)cc1 (stereo not drawn) the results were GalR3 antag inactive, OX1R antag-1 inactive, OX1R antag-2 inactive, CHO parental Ca inactive, GPR7 antagonist 29, GPR7 antag cf inactive and MCHR1 antag inactive.
Cc1ccn(CC(=O)N2CCCC(C(=O)c3cccc4ccccc34)C2)n1 (stereo not drawn) was read as GalR3 antag inactive, OX1R antag-1 inactive, OX1R antag-2 inactive, CHO parental Ca inactive and GPR7 antagonist inactive.
Screening Cc1c(C(=O)N2CCN(Cc3ccc4c(c3)OCO4)CC2)sc2ncnc(N3CCN(c4ccccc4F)CC3)c12 returned GalR3 antag inactive, OX1R antag-1 inactive, OX1R antag-2 inactive, CHO parental Ca inactive, GPR7 antagonist 75, GPR7 antag cf 55 and MCHR1 antag 82.
COc1ccc(Br)cc1C1NC(=O)NC(C)=C1C(=O)N(C)C (stereo not drawn) was read as GalR3 antag inactive, OX1R antag-1 inactive, OX1R antag-2 inactive, CHO parental Ca inactive, GPR7 antagonist 23, GPR7 antag cf inactive and MCHR1 antag inactive.
Screening CC1=CC2C(C(O)CC3(C)C2CC(C)C32OCOC23COCO3)C2(C)C/C(=C\O)C(=O)C=C12 (stereo not drawn) returned GalR3 antag inactive.
CC1(C)Cc2ccccc2C(COc2ccccc2)=N1 was read as GalR3 antag inactive, GPR7 antagonist 26, GPR7 antag cf inactive and MCHR1 antag inactive.
`O=S1(=O)CC(N2CC=CC2)CN1Cc1cn(Cc2ccc(Cl)cc2)nn1` (stereo not drawn) gave GalR3 antag inactive.
Screening Cc1cc(Cl)cc(C)c1OCCOCCNCc1ccccc1 returned GalR3 antag inactive, OX1R antag-1 inactive, OX1R antag-2 inactive, CHO parental Ca inactive, GPR7 antagonist 27, GPR7 antag cf 35 and MCHR1 antag 28.
`CC(O)CNCCCOc1ccc(Cl)cc1C(C)(C)C` (stereo not drawn) gave GalR3 antag inactive, OX1R antag-1 inactive, OX1R antag-2 inactive, CHO parental Ca inactive, GPR7 antagonist 21, GPR7 antag cf 38 and MCHR1 antag 45.
CCOC(=O)N(C)[C@H]1C[C@H]2c3[nH]c4ccccc4c3CCN2C[C@H]1[C@H](C)O was read as GalR3 antag inactive.
Screening Cc1nonc1CN(C)C(=O)c1cc(COc2ccc(F)cc2Cl)on1 returned GalR3 antag inactive, OX1R antag-1 inactive, OX1R antag-2 inactive, CHO parental Ca inactive, GPR7 antagonist 30, GPR7 antag cf inactive and MCHR1 antag 26.
Screening C[C@@H]1COc2cccc(N3CCSCC3)c2S(=O)(=O)N1 returned GalR3 antag inactive.
CCOC(=O)C1=CCN(S(=O)(=O)c2ccc(Br)cc2)C1c1cccc(F)c1 (stereo not drawn) was read as GalR3 antag inactive.
CCN(CC)C(=O)c1ccc2nc(-c3ccccc3)c(-c3ccccc3)nc2c1 was read as GalR3 antag inactive, OX1R antag-1 inactive, OX1R antag-2 inactive, CHO parental Ca inactive and GPR7 antagonist inactive.
Screening CCCCOCC1CN(CCCC)S(=O)(=O)c2c(NCc3cc(OC)c(OC)c(OC)c3)cccc2O1 (stereo not drawn) returned GalR3 antag inactive.
Cc1cccc2c1NC(=O)C2(c1ccc(O)cc1)c1ccc(O)cc1 was read as GalR3 antag inactive, OX1R antag-1 inactive, OX1R antag-2 inactive, CHO parental Ca inactive, GPR7 antagonist 67, GPR7 antag cf 79 and MCHR1 antag 49.
For COC(=O)c1cc2c(c3c4cc(OC)ccc4n(S(=O)(=O)c4cccc(C)c4)c13)C(=O)N(C)C2 the results were GalR3 antag inactive.
For CCn1c(=O)c(=O)[nH]c2cc(C(=O)NC3CCCc4ccccc43)ccc21 (stereo not drawn) the results were GalR3 antag inactive, OX1R antag-1 inactive, OX1R antag-2 inactive, CHO parental Ca inactive, GPR7 antagonist 23, GPR7 antag cf inactive and MCHR1 antag inactive.
For COc1ccc(C(=O)NCc2ccc3c(c2)cc(C)n3C)cc1 the results were OX1R antag-1 inactive, OX1R antag-2 inactive, CHO parental Ca inactive, GPR7 antagonist 23, GPR7 antag cf inactive and MCHR1 antag inactive.
N#CC1c2ccccc2-c2ccccc2N1C(=O)c1ccccc1 (stereo not drawn) was read as GalR3 antag inactive.
CCN(CC)S(=O)(=O)c1ccc(N2Cc3ccccc3C2=N)cc1 was read as GalR3 antag inactive, OX1R antag-1 inactive, OX1R antag-2 inactive, CHO parental Ca inactive, GPR7 antagonist 21.5, GPR7 antag cf inactive and MCHR1 antag inactive.
For COc1cc(C(=O)OC(C)C(=O)Nc2ccc3c(c2)OCO3)ccc1OCc1c(C)noc1C (stereo not drawn) the results were GalR3 antag inactive, OX1R antag-1 inactive, OX1R antag-2 inactive, CHO parental Ca inactive and GPR7 antagonist inactive.
Screening CCN(CC)CCCNC(=O)c1cc2cc(Cl)ccc2nc1N returned GalR3 antag inactive.
`COC(=O)c1cc(NC(=O)Nc2cccc(Cl)c2)ccc1Cl` gave GalR3 antag inactive, OX1R antag-1 50, OX1R antag-2 46, CHO parental Ca inactive, GPR7 antagonist 33, GPR7 antag cf 52 and MCHR1 antag 77.
Screening Cc1nnc(NC(=O)CN2C(=O)NC3(CCCC3)C2=O)s1 returned GalR3 antag inactive, OX1R antag-1 inactive, OX1R antag-2 inactive and CHO parental Ca inactive.
For CCCCNc1nc2ccccc2n1CC(=O)Nc1c(C)cccc1CC the results were GalR3 antag inactive, OX1R antag-1 inactive, OX1R antag-2 inactive, CHO parental Ca inactive, GPR7 antagonist 33, GPR7 antag cf 32 and MCHR1 antag inactive.
